Results from ChEMBL document CHEMBL5678806, “NMS-P937, an orally available, specific small-molecule polo-like kinase 1 inhibitor with antitumor activity in solid and hematologic malignancies” (Mol Cancer Ther, 2012).
pIC50: −log10 of the molar value. Active and inactive are the calls of the source. The rule behind the calls is not given here.

What was measured:
1A9 = assay: Antiproliferative activity against human 1A9 cells assessed as inhibition of cell growth incubated for 72 hrs by cell-titer glo assay; type: functional, cell-based; conditions: 1A9, 72 h
Outline: (§1)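 Cells seeded 10,000–30,000/cm² (adherent) or 100,000/mL (suspension) in medium with 10% fetal calf serum; after 24 h treated in duplicate with serial dilutions for 72 h. Viable cells read by CellTiter-Glo luminescence; IC50 from sigmoidal fit; at least two independent experiments.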

[1] = molecular target: Serine/threonine-protein kinase DCLK2 (Homo sapiens) (UniProt Q8N568); assay: Inhibition of N-terminal 6His-tagged recombinant human DCAMKL2 (376 to end residues) expressed in baculovirus infected Sf21 cells assessed as residual activity at 1 uM relative to control
Chain of Serine/threonine-protein kinase DCLK2 (Homo sapiens) (Q8N568 whole entry): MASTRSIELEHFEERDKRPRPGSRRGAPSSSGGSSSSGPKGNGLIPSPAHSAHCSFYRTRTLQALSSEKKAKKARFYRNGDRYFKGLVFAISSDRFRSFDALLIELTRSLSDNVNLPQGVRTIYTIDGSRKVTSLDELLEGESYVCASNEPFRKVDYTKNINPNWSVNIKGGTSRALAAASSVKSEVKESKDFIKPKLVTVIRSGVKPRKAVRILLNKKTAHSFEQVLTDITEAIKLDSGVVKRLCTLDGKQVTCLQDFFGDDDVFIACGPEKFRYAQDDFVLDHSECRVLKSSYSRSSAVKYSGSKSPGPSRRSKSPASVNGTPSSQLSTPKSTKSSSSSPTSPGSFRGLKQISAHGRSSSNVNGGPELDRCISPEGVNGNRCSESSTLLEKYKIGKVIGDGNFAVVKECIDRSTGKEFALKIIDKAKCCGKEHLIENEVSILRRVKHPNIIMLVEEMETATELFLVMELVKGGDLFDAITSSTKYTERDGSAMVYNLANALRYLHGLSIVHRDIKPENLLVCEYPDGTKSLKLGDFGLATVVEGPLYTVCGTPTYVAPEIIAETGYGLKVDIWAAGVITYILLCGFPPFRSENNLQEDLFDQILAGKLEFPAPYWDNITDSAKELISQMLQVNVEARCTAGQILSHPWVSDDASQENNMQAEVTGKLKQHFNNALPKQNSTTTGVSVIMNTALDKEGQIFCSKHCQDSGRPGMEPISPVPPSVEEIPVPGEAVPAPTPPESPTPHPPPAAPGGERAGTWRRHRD

[2] = molecular target: Serine/threonine-protein kinase tousled-like 2 (Homo sapiens, UniProt Q86UE8); assay: Inhibition of N-terminal 6His-tagged recombinant human TLK2 (388 to end residues) expressed in baculovirus infected Sf21 cells assessed as residual activity at 0.1 uM relative to control
Chain of Serine/threonine-protein kinase tousled-like 2 (Q86UE8 whole entry, looked up): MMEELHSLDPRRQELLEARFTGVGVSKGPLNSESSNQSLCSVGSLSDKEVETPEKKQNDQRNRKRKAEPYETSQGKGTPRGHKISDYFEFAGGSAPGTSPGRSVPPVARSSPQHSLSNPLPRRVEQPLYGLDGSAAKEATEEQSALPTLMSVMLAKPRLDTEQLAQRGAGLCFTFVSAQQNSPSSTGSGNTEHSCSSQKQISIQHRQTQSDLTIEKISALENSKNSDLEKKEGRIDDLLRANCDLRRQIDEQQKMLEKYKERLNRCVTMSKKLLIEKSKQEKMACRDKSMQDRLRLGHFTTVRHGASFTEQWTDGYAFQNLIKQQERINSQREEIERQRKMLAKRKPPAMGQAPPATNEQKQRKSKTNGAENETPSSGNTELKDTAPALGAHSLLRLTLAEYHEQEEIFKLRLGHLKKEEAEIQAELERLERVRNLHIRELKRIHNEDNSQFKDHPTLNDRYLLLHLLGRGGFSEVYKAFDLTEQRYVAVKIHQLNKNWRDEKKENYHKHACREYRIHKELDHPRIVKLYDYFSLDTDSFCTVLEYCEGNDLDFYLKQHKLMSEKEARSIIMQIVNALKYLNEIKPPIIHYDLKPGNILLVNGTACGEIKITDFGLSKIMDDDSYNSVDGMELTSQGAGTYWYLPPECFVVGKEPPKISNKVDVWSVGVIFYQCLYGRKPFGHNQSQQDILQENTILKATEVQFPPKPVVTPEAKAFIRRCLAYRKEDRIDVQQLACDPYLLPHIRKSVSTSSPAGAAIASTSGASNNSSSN

[3] = molecular target: Ribosomal protein S6 kinase alpha-3 (Homo sapiens) (UniProt P51812); assay: Inhibition of N-terminal His6 tagged recombinant human full-length Rsk2 expressed in baculovirus infected Sf21 cells assessed as residual activity at 1 uM relative to control
Chain of Ribosomal protein S6 kinase alpha-3 (Homo sapiens) (P51812 whole entry): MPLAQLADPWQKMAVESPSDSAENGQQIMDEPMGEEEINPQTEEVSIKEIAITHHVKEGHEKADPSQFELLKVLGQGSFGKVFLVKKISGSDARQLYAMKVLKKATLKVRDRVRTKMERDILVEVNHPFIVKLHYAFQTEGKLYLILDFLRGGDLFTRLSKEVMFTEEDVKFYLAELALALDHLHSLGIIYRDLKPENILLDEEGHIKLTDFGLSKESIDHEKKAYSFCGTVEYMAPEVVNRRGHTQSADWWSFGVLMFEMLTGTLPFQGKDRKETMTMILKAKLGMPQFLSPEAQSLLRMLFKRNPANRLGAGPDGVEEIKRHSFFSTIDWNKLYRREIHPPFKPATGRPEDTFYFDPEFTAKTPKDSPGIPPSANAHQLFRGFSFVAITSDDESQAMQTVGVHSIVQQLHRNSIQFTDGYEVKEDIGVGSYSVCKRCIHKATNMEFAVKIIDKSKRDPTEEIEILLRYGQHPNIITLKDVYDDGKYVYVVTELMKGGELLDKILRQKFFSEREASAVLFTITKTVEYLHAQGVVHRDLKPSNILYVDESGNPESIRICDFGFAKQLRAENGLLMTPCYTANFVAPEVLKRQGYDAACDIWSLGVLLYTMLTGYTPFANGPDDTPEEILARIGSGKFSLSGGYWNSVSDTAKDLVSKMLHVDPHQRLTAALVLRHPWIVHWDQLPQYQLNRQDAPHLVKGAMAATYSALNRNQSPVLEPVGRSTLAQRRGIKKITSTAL

[4] = molecular target: Tyrosine-protein kinase Fgr (Homo sapiens) (UniProt P09769); assay: Inhibition of N-terminal His6-tagged recombinant human Fgr (2 to end residues) expressed in baculovirus infected Sf21 cells assessed as residual activity at 0.1 uM relative to control
SET-2 = assay: Antiproliferative activity against human SET2 cells assessed as inhibition of cell growth incubated for 72 hrs by cell-titer glo assay; type: functional, cell-based; conditions: SET-2, 72 h
Outline: (§2)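 Cells from ATCC or ECACC, kept in supplier-recommended medium with 1% penicillin-streptomycin at 37°C, 5% CO₂. Seeded at 10,000–30,000/cm² (adherent) or 100,000/mL (nonadherent) in medium with 10% fetal calf serum. Dosed after 24 h in duplicate with serial dilutions. Viable cells read by CellTiter-Glo 72 h later. IC50 from sigmoidal fit. At least two independent experiments.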

A2780 [5] = assay: In vivo inhibition of PLK1 in human A2780 cells xenografted in nu/nu mouse assessed as decreased TCTP phosphorylation on Ser46 at 60 mg/kg, po administered for 2 hrs by immunohistochemistry analysis; type: functional, organism-based
[6] = molecular target: cAMP-dependent protein kinase (PKA) (Homo sapiens) (UniProt P22694+P17612+P22612); assay: Inhibition of recombinant human full-length PKA expressed in E.coli BL21 (DE3) pLysS cells assessed as residual activity at 1 uM relative to control
[7] = Half-life in Beagle dog at 5 mg/kg, po by LC-MS analysis; type: ADME, organism-based, Canis lupus familiaris; conditions: in vivo
A2780 [8] = assay: Induction of cell cycle arrest in human A2780 cells assessed as accumulation of cells in G2/M phase by measuring upregulated PLK1 expression incubated for 24 hrs by Western blotting analysis; type: functional, cell-based; conditions: dose 0.02-0.2 µmol/L
Outline: (§3)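 A2780 ovarian carcinoma cells treated 24 h with a range of concentrations, with DMSO and nocodazole controls. 20 µg protein extract separated by SDS-PAGE and immunoblotted with chemiluminescent detection. Probed for total and phospho-Thr210 PLK1, phospho-Ser10 histone H3, phospho-Thr199 NPM and phospho-Tyr15 CDK1. Total NPM, tubulin and total CDK1 served as loading controls.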

MDA-MB-453 = assay: Antiproliferative activity against human MDA-MB-453 cells assessed as inhibition of cell growth incubated for 72 hrs by cell-titer glo assay; type: functional, cell-based; conditions: MDA-MB-453, 72 h
Outline: (§4)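 Cells seeded at 10,000–30,000/cm² (adherent) or 100,000/mL (nonadherent) in medium with 10% fetal calf serum; after 24 h, treated in duplicate with serial dilutions for 72 h. Viable cell number read by CellTiter-Glo luminescence; IC50 from sigmoidal fit; at least two independent experiments.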

A2780 [9] = assay: Induction of cell cycle arrest in human A2780 cells assessed as accumulation of cells in G2/M phase by measuring CDK1 phosphorylation on Tyr15 incubated for 24 hrs by Western blotting analysis; type: functional, cell-based; conditions: dose 0.02-0.2 µmol/L; outline: as §3
[10] = molecular target: cAMP-dependent protein kinase catalytic subunit PRKX (Homo sapiens) (UniProt P51817); assay: Inhibition of N-terminal 6His-tagged recombinant full-length human PrKX expressed in baculovirus infected Sf21 cells assessed as residual activity at 0.1 uM relative to control
Chain of cAMP-dependent protein kinase catalytic subunit PRKX (Homo sapiens) (P51817 whole entry): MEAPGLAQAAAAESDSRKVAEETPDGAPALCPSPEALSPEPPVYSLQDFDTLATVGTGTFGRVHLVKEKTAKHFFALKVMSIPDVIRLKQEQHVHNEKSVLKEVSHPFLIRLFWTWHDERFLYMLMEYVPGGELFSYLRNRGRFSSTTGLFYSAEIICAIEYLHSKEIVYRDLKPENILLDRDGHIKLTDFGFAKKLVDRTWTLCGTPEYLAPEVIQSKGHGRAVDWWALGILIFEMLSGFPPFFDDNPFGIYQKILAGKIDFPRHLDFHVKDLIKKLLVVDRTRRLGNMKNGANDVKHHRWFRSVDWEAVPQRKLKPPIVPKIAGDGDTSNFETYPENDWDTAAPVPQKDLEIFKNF

[11] = molecular target: CDC7/DBF4 (Cell division cycle 7-related protein kinase/Activator of S phase kinase) (Homo sapiens, UniProt O00311); assay: Inhibition of CDC7/DBF4 (unknown origin) in presence of [gamma-33P]ATP; type: protein-complex assay
Chain of CDC7/DBF4 (Cell division cycle 7-related protein kinase/Activator of S phase kinase) (Q9UBU7 whole entry): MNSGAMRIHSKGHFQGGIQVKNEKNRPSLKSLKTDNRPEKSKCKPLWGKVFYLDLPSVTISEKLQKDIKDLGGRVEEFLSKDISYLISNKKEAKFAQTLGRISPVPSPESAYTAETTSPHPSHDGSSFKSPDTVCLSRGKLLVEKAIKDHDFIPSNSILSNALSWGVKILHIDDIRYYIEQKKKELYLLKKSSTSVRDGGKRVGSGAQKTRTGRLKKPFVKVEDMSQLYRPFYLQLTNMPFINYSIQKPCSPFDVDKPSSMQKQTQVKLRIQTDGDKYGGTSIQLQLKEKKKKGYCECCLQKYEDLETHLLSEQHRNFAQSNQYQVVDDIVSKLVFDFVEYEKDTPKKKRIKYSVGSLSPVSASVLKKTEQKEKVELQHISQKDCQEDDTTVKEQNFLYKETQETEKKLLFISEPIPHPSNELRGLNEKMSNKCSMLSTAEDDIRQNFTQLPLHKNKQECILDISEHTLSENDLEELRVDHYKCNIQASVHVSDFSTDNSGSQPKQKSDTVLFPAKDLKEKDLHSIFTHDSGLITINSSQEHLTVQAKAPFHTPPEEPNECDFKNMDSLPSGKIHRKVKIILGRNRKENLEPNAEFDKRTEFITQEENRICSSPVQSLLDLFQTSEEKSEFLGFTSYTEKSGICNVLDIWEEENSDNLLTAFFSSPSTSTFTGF
Chain of CDC7/DBF4 (Cell division cycle 7-related protein kinase/Activator of S phase kinase) (O00311 whole entry): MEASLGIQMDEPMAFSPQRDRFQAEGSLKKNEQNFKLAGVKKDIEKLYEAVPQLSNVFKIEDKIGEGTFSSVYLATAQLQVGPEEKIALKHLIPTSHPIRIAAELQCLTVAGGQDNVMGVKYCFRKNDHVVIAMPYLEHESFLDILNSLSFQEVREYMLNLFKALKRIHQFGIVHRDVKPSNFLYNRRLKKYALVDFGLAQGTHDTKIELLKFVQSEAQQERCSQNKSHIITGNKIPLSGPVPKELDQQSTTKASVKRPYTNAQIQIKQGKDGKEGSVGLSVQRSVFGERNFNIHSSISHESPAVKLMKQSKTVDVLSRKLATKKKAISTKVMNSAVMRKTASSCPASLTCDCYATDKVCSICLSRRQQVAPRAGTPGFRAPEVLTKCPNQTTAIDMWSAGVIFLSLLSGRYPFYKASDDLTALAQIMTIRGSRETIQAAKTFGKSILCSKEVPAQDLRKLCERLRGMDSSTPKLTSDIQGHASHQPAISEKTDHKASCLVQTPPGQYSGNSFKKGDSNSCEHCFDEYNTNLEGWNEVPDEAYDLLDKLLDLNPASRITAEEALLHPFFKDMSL

KU812 cell line = assay: Antiproliferative activity against human KU812 cell line assessed as inhibition of cell growth incubated for 72 hrs by cell-titer glo assay; type: functional, cell-based; conditions: KU812, 72 h; outline: as §4
[12] = molecular target: Tyrosine-protein kinase ZAP-70 (Homo sapiens, UniProt P43403); assay: Inhibition of ZAP70 (unknown origin) in presence of [gamma-33P]ATP
Jurkat = assay: Antiproliferative activity against human Jurkat cells assessed as inhibition of cell growth incubated for 72 hrs by cell-titer glo assay; type: functional, cell-based; outline: as §4
[13] = molecular target: Tyrosine-protein kinase Fes/Fps (Homo sapiens) (UniProt P07332); assay: Inhibition of N-terminal His6-tagged recombinant full length human Fes expressed in baculovirus infected Sf21 cells assessed as residual activity at 0.1 uM relative to control
A2780 [14] = assay: Induction of mitosis in human A2780 cells xenografted in nu/nu mouse assessed as decreased NPM phosphorylation on Thr199 at 60 mg/kg, po administered for 12 to 24 hrs by immunohistochemistry analysis; type: functional, organism-based; conditions: time lower […], time upper 24.0 hrs
[15] = molecular target: SRSF protein kinase 3 (Homo sapiens) (UniProt Q9UPE1); assay: Inhibition of N-terminal 6His-tagged recombinant human full-length MSSK1 expressed in baculovirus infected Sf21 cells assessed as residual activity at 1 uM relative to control
Chain of SRSF protein kinase 3 (Homo sapiens) (Q9UPE1 whole entry): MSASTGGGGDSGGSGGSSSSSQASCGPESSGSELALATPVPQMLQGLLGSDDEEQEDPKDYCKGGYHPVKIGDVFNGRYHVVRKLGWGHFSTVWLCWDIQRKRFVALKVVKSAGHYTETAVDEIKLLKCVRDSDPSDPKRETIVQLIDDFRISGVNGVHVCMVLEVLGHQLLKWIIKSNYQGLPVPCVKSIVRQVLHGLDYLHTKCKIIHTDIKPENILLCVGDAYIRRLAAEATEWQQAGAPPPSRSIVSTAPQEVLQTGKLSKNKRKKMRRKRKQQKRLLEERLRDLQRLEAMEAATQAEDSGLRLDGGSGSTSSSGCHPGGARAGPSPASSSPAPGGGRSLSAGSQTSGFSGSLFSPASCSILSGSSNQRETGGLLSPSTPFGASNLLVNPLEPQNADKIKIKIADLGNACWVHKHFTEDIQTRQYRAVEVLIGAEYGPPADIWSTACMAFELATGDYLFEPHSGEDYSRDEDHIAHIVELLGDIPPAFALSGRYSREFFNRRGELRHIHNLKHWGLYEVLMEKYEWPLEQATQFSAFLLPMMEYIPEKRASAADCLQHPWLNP

DU-4475 = assay: Antiproliferative activity against human DU-4475 cells assessed as inhibition of cell growth incubated for 72 hrs by cell-titer glo assay; type: functional, cell-based; conditions: DU-4475, 72 h; outline: as §1
HDQ-P1 = assay: Antiproliferative activity against human HDQ-P1 cells assessed as inhibition of cell growth incubated for 72 hrs by cell-titer glo assay; type: functional, cell-based; conditions: HDQ-P1, 72 h
Outline: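 Cells seeded at 10,000–30,000/cm² (adherent) in medium with 10% fetal calf serum; after 24 h treated in duplicate with serial dilutions for 72 h. Viable cell number read by CellTiter-Glo luminescence. IC50 from sigmoidal curve fit; at least two independent experiments.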

[16] = molecular target: Dual specificity mitogen-activated protein kinase kinase 1 (Homo sapiens) (UniProt Q02750); assay: Inhibition of N-terminal GST and C-terminal His6-tagged recombinant full-length human MEK1 expressed in E. coli assessed as residual activity at 0.1 uM relative to control
Chain of Dual specificity mitogen-activated protein kinase kinase 1 (Homo sapiens) (Q02750 whole entry): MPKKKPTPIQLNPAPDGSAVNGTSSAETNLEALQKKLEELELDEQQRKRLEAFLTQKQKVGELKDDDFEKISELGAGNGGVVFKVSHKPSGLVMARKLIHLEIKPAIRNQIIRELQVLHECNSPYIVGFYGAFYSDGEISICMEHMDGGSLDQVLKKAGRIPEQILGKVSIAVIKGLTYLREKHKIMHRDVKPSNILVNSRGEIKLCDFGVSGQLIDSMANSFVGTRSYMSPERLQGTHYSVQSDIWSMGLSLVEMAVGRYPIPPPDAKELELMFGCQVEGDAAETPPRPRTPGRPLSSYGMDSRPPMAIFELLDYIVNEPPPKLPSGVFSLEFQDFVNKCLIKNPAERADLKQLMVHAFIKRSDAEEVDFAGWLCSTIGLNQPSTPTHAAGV

PANC-1 = assay: Antiproliferative activity against human PANC-1 cells assessed as inhibition of cell growth incubated for 72 hrs by cell-titer glo assay; type: functional, cell-based; conditions: PANC-1, 72 h; outline: as §2
SF-295 = assay: Antiproliferative activity against human SF-295 cells assessed as inhibition of cell growth incubated for 72 hrs by cell-titer glo assay; type: functional, cell-based; conditions: SF-295, 72 h; outline: as §2

`CN1CCN(c2ccc(OC(F)(F)F)c(Nc3ncc4c(n3)-c3c(c(C(N)=O)nn3CCO)CC4)c2)CC1` [ONVANSERTIB] gave a pIC50 (1A9) of 7.21, an Activity [1] of 90% and an Activity [2] of 182%. It also gave an Activity [3] of 89%, an Activity [4] of 93% and a pIC50 (SET-2) of 6.84. The inhibition (A2780 [5]) was “Active”, the Activity [6] was 85% and the half-life [7] was 4.6 h. The Activity (A2780 [8]) was “Dose-Dependent Effect”, the pIC50 (MDA-MB-453) was 7.05 and the Activity (A2780 [9]) was “Dose-Dependent Effect”. It also gave an Activity [10] of 90%, a pIC50 [11] of under 5.00 and a pIC50 (KU812 cell line) of 7.70. For the same molecule, the pIC50 [12] was under 5.00, the pIC50 (Jurkat) was 7.32 and the Activity [13] was 73%. The Activity (A2780 [14]) was “Active”, the Activity [15] was 89% and the pIC50 (DU-4475) was 7.33. The pIC50 (HDQ-P1) was 7.29, the Activity [16] was 113% and the pIC50 (PANC-1) was 6.74. The pIC50 (SF-295) was 6.41.
